Consider six compounds from ChEMBL document CHEMBL2203144, “Synthesis and evaluation of antimicrobial activity of 4H-pyrimido[2,1-b]benzothiazole, pyrazole and benzylidene derivatives of curcumin” (Eur J Med Chem, 2012).

Test [1] deals with Aspergillus niger. The test can be described thus: Antifungal activity against Aspergillus niger after 72 hrs by agar disk diffusion method. It counts as functional. Summed up:
(§1)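 Sterile filter-paper discs dipped in the acetone dilutions of compound (20–0.315 µM/mL), then dried to remove acetone. Sabouraud dextrose agar plates spread with 1 mL fungal culture. Discs placed aseptically; one drug-free disc served as growth control; fluconazole reference. Plates incubated upright 72 h at 28 °C. Zone of inhibition measured in mm with a scale.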
(In general: Agar diffusion results depend on both activity and mobility in agar.)

Test [2] has as its system Aspergillus flavus. The test can be described thus: Antifungal activity against Aspergillus flavus after 72 hrs by agar disk diffusion method. It counts as functional. Summed up: as §1
The test system of a further test is Salmonella typhi. The experiment in a line: Antibacterial activity against Salmonella typhi ATCC 15499 after 24 hrs by broth microdilution method. The class given is functional. Put shortly: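 Broth microdilution in brain heart infusion broth in microwells. Inoculum was prepared from 16 h cultures adjusted to the 0.5 McFarland standard (1.5 × 10⁸ CFU/mL). Compounds were serially diluted from 20 down to 0.625 µM/mL and added to the broth, followed by the bacterial culture. Plates were incubated 24 h at 37 °C, with optical density read. MIC95 was the lowest concentration giving no turbidity. Inoculum and broth controls were included.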
A general note: Broth dilution looks for growth in wells or tubes with falling amounts of substance.

A further test deals with Providencia rettgeri. The test can be described thus: Antibacterial activity against Providencia rettgeri DRDE after 24 hrs by broth microdilution method. It counts as functional. Summed up:
(§2)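 Microwell broth dilution in brain heart infusion broth (nutrient broth adjusted to pH 7.0). Inoculum from 16 h cultures, adjusted to 0.5 McFarland (1.5 × 10⁸ CFU/mL). 10 µL compound (serial dilutions 20 down to 0.625 or 0.312 µM/mL) plus 10 µL culture added to 150 µL broth. Incubated 24 h at 37 °C. MIC95 is the lowest concentration with no turbidity. Ciprofloxacin reference; inoculum and broth controls.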

The test system of the next test is Pseudomonas aeruginosa. The experiment in a line: Antibacterial activity against Pseudomonas aeruginosa ATCC 23564 after 24 hrs by broth microdilution method. It counts as functional. Summed up: as §2
In test [3] the test system is Aspergillus fumigatus. The test can be described thus: Antifungal activity against Aspergillus fumigatus after 72 hrs by broth dilution method. It counts as functional. Put shortly: (§3)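 Compounds and fluconazole reference were dissolved in acetone at 120 µM/mL and serially diluted to 20–0.315 µM/mL. 10 µL compound plus 10 µL fungal culture broth added to 150 µL Sabouraud dextrose medium per well. Optical density recorded, then incubated 72 h at 28 °C. MIC95 taken from absence of turbidity. Acetone-at-same-dilution solvent control.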

Test [4] deals with Aspergillus flavus. The test can be described thus: Antifungal activity against Aspergillus flavus after 72 hrs by broth dilution method. It counts as functional. Summed up: as §3
The subject of another test is Bacillus cereus. The experiment in a line: Antibacterial activity against Bacillus cereus MTCC 7350 after 24 hrs by broth microdilution method. The class given is functional. Put shortly:
as §2

Test [5] deals with Aspergillus fumigatus. The test can be described thus: Antifungal activity against Aspergillus fumigatus after 72 hrs by agar disk diffusion method. The class given is functional. Summed up:
as §1

For test [6], the system named is Aspergillus niger. The test can be described thus: Antifungal activity against Aspergillus niger after 72 hrs by broth dilution method. The class given is functional. Put shortly: as §3
The next test relates to Escherichia coli. The test can be described thus: Antibacterial activity against Escherichia coli ATCC 35218 after 24 hrs by broth microdilution method. The class given is functional. Put shortly:
as §2

Test [7] can be described thus: Cytotoxicity against human L123 cells after 48 hrs by MTT assay. The class given is cell-based. Put shortly: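 MTT assay. 2×10³ cells per well in MEM + 10% FBS, attached 24 h, then treated at 5, 10, 20, 50 and 100 µM/mL for 48 h; controls received medium with 0.2% DMSO. Duplicate treatments. Cells PBS-washed, given MTT (stock 1 mg/mL) for 4 h at 37 °C. Formazan dissolved in DMSO, read at 590 nm. IC50 is the concentration reducing viability by 50%.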

The next test deals with Staphylococcus aureus. The experiment in a line: Antibacterial activity against Staphylococcus aureus ATCC 11632 after 24 hrs by broth microdilution method. It counts as functional. Summed up: as §2
Where [8] appears, read: Salmonella enterica subsp. enterica serovar Typhi.

Calls of active or inactive are those of the source. The rule behind the calls is not given here.

`COc1cc(/C=C/C(=O)C2=C(/C=C/c3ccc(O)c(OC)c3)N=C3Sc4ccccc4N3C2c2c(Cl)cccc2Cl)ccc1O` (stereo not drawn): the “inhibition zone (IZ)” value in the test with Aspergillus niger [1], in the test on Aspergillus flavus [2] and with Aspergillus fumigatus [5] was “inactive” each time. The MIC95 entry with Salmonella typhi (setting [8]), in the test with Aspergillus fumigatus [3], in the test with Aspergillus flavus [4], with Aspergillus niger [6] and in the test with Staphylococcus aureus was “inactive” each time. Besides, the MIC95 in the test on Providencia rettgeri is 10 uM/ml; in the test with Pseudomonas aeruginosa it was 20 uM/ml; in the test with Bacillus cereus, 5 uM/ml; against Escherichia coli, 20 uM/ml. Also, in test [7], the IC50 is > 100 uM/ml.
Regarding `COc1cc(/C=C/C(=O)C2=C(/C=C/c3ccc(O)c(OC)c3)N=C3Sc4ccccc4N3C2c2ccc([N+](=O)[O-])cc2)ccc1O` (stereo not drawn), the “inhibition zone (IZ)” value in the test on Aspergillus niger [1] stood at 10 mm; in the test with Aspergillus fumigatus [5], 15 mm. The “inhibition zone (IZ)” value in the test on Aspergillus flavus [2] is “inactive”. In addition, the MIC95 in the test on Salmonella typhi stood at 20 uM/ml; in the test with Providencia rettgeri it was 10 uM/ml; in the test on Pseudomonas aeruginosa it was 10 uM/ml; in the test on Aspergillus fumigatus [3], 20 uM/ml; against Bacillus cereus, 2.5 uM/ml; with Aspergillus niger [6], 10 uM/ml. Besides, the MIC95 in the test with Escherichia coli is given as 5 uM/ml. The MIC95 entry in the test on Aspergillus flavus [4] and in the test on Staphylococcus aureus was “inactive” in each case. For the same compound, in [7], the IC50 is recorded as > 100 uM/ml.
Turning to `COc1cc(/C=C/C(=O)C(=Cc2ccc(N(C)C)cc2)C(=O)/C=C/c2ccc(O)c(OC)c2)ccc1O`, the “inhibition zone (IZ)” value with Aspergillus niger [1] was 15 mm; in the test on Aspergillus fumigatus [5] it was 20 mm. Besides, the “inhibition zone (IZ)” value in the test on Aspergillus flavus [2] was “inactive”. For the same compound, the MIC95 against Salmonella typhi is on record as 2.5 uM/ml; in the test on Pseudomonas aeruginosa it was 1.25 uM/ml; against Aspergillus fumigatus [3] it was 1.25 uM/ml; with Bacillus cereus, 0.625 uM/ml; with Aspergillus niger [6], 5 uM/ml; against Staphylococcus aureus, 5 uM/ml. Moreover, the MIC95 result in the test on Providencia rettgeri, in the test on Aspergillus flavus [4] and in the test with Escherichia coli was “inactive” throughout. In test [7], the IC50 is given as > 100 uM/ml.
For `COc1cc(/C=C/C(=O)C2=C(/C=C/c3ccc(O)c(OC)c3)N=C3Sc4ccccc4N3C2c2ccc(Cl)cc2)ccc1O` (stereo not drawn), the “inhibition zone (IZ)” value in the test with Aspergillus niger [1], in the test with Aspergillus flavus [2] and in the test on Aspergillus fumigatus [5] was “inactive” each time. The MIC95 entry in the test on Salmonella typhi (setting [8]), with Providencia rettgeri, with Aspergillus fumigatus [3], in the test with Aspergillus flavus [4], in the test on Aspergillus niger [6] and in the test with Staphylococcus aureus was “inactive” each time. Moreover, the MIC95 is reported as 20 uM/ml against Pseudomonas aeruginosa, 5 uM/ml in the test with Bacillus cereus and 10 uM/ml against Escherichia coli. Moreover, in test [7], the IC50 is given as > 100 uM/ml.
With `COc1cc(/C=C/c2cc(/C=C/c3ccc(O)c(OC)c3)n(-c3ccc([N+](=O)[O-])cc3[N+](=O)[O-])n2)ccc1O`, the “inhibition zone (IZ)” value in the test on Aspergillus niger [1] was 17 mm; in the test on Aspergillus flavus [2], 20 mm. Moreover, the MIC95 in the test on Salmonella typhi is 2.5 uM/ml; against Aspergillus flavus [4] it was 1.25 uM/ml; against Bacillus cereus, 1.25 uM/ml; with Aspergillus niger [6], 2.5 uM/ml; with Staphylococcus aureus, 1.25 uM/ml. Also, the MIC95 result in the test with Providencia rettgeri, in the test on Pseudomonas aeruginosa, with Aspergillus fumigatus [3] and in the test on Escherichia coli was “inactive” each time. In the test on Aspergillus fumigatus [5], the “inhibition zone (IZ)” value was “inactive”. Moreover, in [7], the IC50 is given as > 100 uM/ml.
Take `COc1cc(/C=C/C(=O)C2=C(/C=C/c3ccc(O)c(OC)c3)N=C3Sc4ccccc4N3C2c2ccccc2O)ccc1O` (stereo not drawn): the “inhibition zone (IZ)” value with Aspergillus niger [1], in the test on Aspergillus flavus [2] and with Aspergillus fumigatus [5] was “inactive” each time. In addition, the MIC95 entry with Salmonella typhi (setting [8]), in the test on Providencia rettgeri, in the test with Aspergillus fumigatus [3], with Aspergillus flavus [4], in the test on Aspergillus niger [6] and in the test on Escherichia coli was “inactive” each time. Besides, the MIC95 worked out at 20 uM/ml with Pseudomonas aeruginosa, 5 uM/ml in the test on Bacillus cereus and 20 uM/ml with Staphylococcus aureus. In [7], this compound registered an IC50 of 50 uM/ml.
